# Only some compounds are listed: those with a hit (about 4.2% of all), similar ones and a draw of the others.
# HDAC3 inhib = human HDAC3 inhibition. O15379. recombinant HDAC3, fluorogenic peptide/trypsin coupled, fluorescence. inhibition, % at 8.3 µM. 320,000 compounds, 0.15% hits; in the data active = inhibition above about 26%, passing the limit was not always enough; inconclusive = no clear call, values can overlap the other calls
# Target sequence (O15379 whole entry, looked up): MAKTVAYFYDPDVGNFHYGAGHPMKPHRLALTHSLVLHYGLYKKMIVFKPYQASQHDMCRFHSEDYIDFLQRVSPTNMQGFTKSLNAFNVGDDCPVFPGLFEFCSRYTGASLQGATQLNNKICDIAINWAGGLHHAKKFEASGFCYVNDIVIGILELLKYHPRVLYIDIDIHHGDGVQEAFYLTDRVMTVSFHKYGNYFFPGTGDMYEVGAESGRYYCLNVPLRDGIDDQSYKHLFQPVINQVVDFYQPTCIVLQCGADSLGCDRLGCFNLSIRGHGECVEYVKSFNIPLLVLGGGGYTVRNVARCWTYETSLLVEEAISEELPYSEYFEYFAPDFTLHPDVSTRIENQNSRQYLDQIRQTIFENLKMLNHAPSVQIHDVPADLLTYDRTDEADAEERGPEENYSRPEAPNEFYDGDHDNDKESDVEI
# SENP1 inh = inhibitors of human SENP1 SUMO protease catalytic domain; 360,000 compounds, 0.21% hits; Q9P0U3; recombinant SENP1 catalytic domain, CyPet-SUMO1-YPet FRET cleavage; AID 624204; inhibition, % at 10 µM;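 active = inhibition at least 30% at 10 µM, raw YFP signal under a set limit, fluorescence ratio 0.5 to 1.5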;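 note: 0% = enzyme with DMSO and 100% = no enzyme wells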
# Target sequence (Q9P0U3 419-644 limits assumed): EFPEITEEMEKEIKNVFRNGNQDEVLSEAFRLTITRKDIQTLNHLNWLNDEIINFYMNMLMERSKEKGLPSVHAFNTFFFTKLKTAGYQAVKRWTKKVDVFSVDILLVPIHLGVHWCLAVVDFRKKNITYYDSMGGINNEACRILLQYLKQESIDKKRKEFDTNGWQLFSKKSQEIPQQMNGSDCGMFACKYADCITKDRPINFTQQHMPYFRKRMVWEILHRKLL
#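 system = hSENP1 catalytic domain, recombinant | reagent = SFCypet-SUMO1-SFYpet substrate at 25 nM | doses = one dose per compound, 10 µM, 0.5% DMSO | incubation = enzyme reaction for 50 min at room temperature, dark | measured by = FRET, CFP and YFP emission | controls = no-enzyme low, enzyme-DMSO high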
# FXN GAA850 act = frataxin GAA850 promoter activation; 360,000 compounds, 0.56% hits; AID 540364; HEK293 lucGAA850 FXN promoter luciferase reporter, 24 h; percent of 10 µM SAHA response; activation, % at 6 µM;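 active = activation above the average of all compounds screened plus 3 SD, cutoff fixed separately per campaign, cut at about 7.5% in these data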;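 note: 0% = DMSO wells and 100% = 10 µM SAHA wells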
# AHR act = activates the human aryl hydrocarbon receptor; P35869; activation, % at 5 µM; 320,000 compounds, 2.5% hits; AHR-responsive luciferase reporter cells, luminescence; AID 2796; in the data active = activation above about 47%;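 note: 0% = vehicle wells and 100% = reference agonist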
# CTSL1 counter = cathepsin L1 inhibition, PFM18AAP counter-screen | recombinant F. hepatica cathepsin L1, Z-Leu-Arg-MCA fluorescence | inhibition, % at 5.96 µM | 300,000 compounds, 0.49% hits;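 active = inhibition above the mean of all tested compounds plus 3 SD, set per screening campaign, cut at about 17% in these data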;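 note: 0% = plate median of test compound wells and 100% = 1 µM Z-Phe-Ala-diazomethylketone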
# M18AAP inhibitor = blocks P. falciparum M18 aspartyl aminopeptidase; recombinant PfM18AAP, H-Glu-NHMec fluorogenic cleavage; inhibition, % at 7.35 µM; 290,000 compounds, 1.2% hits; AID 1822;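 active = inhibition above the campaign mean inhibition over all tested compounds plus 3 SD, cut at about 28% in these data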;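 note: 0% = plate median of test compound wells and 100% = 2 mM ZnCl2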
# An asterisk follows results filed as active; ? = inconclusive; · = no result given.
SMILES,HDAC3 inhib,SENP1 inh,FXN GAA850 act,AHR act,CTSL1 counter,M18AAP inhibitor
COc1ccc(-c2cn3cc(C(F)(F)F)cc(Cl)c3n2)cc1,1.4,3.4,0.2,52.0*,2.5,6.5
CCc1nc2ccccc2c(C(=O)OCC(=O)C(C)(C)C)c1C,1.3,-0.7,2.3,9.2,11.8,-2.9
O=C(O)CCSCCCN1C(=O)c2cccc3cccc(c23)C1=O,10.9,1.8,1.8,48.8*,-2.3,-5.5
C=CCS/C(N)=N\N=C\c1c(O)ccc2ccccc12,19.7,-6.8,7.4,56.2*,22.1*,9.4
CCC(C)Nc1nc(N)c([N+](=O)[O-])c(Nc2ccccc2OC)n1 (centres undefined),10.5,0.7,4.3,69.4*,5.6,7.5
Cc1ccc(S(=O)(=O)n2nc(OC(=O)c3ccco3)cc2N)cc1,58.2*,1.5,-2.1,1.0,-30.8,2.1
Cc1[nH]nc2c1C(c1c[nH]c3ccccc13)C(C#N)=C(N)O2 (centres undefined),3.7,-6.0,0.0,43.1,2.0,2.9
CCn1nnc(NC(=O)c2ccco2)n1,-4.6,0.2,0.6,2.3,-0.9,-4.9
COc1cc2c(cc1OC)C(C1C(=O)CCCC1=O)N(C(=O)CCl)CC2 (centres undefined),5.7,-12.1,-1.0,2.3,0.6,2.2
COc1ccc(-c2[nH]ncc2N=Nc2cc(C)cc(C)c2)cc1,17.5,3.7,-0.9,66.5*,2.6,6.5
CCN(CC)C(=O)c1cccc(-c2csc(C(NC(C)=O)c3ccc(F)c(F)c3)n2)c1 (centres undefined),·,2.2,0.8,·,·,·
COc1ccccc1C(=O)OCCc1ccccc1,·,-0.1,4.7,·,·,·
COC(=O)c1nc(-c2ccc(C)cc2)[nH]c1C(C)(C)C,·,3.6,·,·,·,·
CCOc1ccc(C(=O)Nc2ccc(NC(=O)c3ccco3)c(Cl)c2)cc1Cl,-6.4,1.8,-1.6,-0.4,4.4,15.0
COC(=O)c1cnc(NNC(=O)c2ccc([N+](=O)[O-])cc2)nc1C(F)(F)F,-4.9,1.0,-0.1,4.2,0.8,1.6
COc1ccc(/C=C/c2nc(-c3ccccc3)cc(=O)[nH]2)cc1,·,-2.3,3.0,76.2*,8.8,-4.5
COc1ccc(CCNC(=O)c2cc(-c3cccs3)on2)cc1OC,-0.2,3.2,16.3*,15.8,-0.8,-8.4
N#CC1=C2SCN(c3ccccc3)CN2C(=O)CC1c1cccs1 (centres undefined),4.8,-12.3,1.2,2.0,1.5,37.4*
CCN1C[C@@H]2[C@@H]3C(=O)N(C)C(=O)[C@@H]3[C@](Cc3ccccc3)(C(=O)OC)N2C1=NC1CCCCC1,·,2.3,-0.5,·,·,·
Clc1ccc(-c2csc(N3CCc4ccccc4C3)n2)cc1,-4.5,-1.7,-1.2,52.1*,-1.2,-8.7
O=C(CC1SC(N2CCCC2)=NC1=O)Nc1ccc(C(=O)Nc2ncccc2O)cc1 (centres undefined),93.7*,0.7,5.5,5.1,3.2,·
CN(CC(=O)Nc1cccc(F)c1)C(=O)Cc1ccsc1,·,-11.4,0.6,·,·,·
Cc1cc(C)n2c(NC3CCCCC3)c(-c3cccnc3)nc2n1,·,50.4,·,·,·,·
CC1(C(=O)Nc2cccc(OC(F)(F)F)c2)Cc2c(-c3cccc(C(N)=O)c3)ccnc2O1 (centres undefined),·,1.4,-2.6,·,·,·
COc1ccc(C(=O)N[C@H]2CCCCNC2=O)cc1OC1CCN(C(C)C)CC1,2.4,0.7,-1.4,0.6,1.5,-3.7
SMILES,HDAC3 inhib,SENP1 inh,FXN GAA850 act,AHR act,CTSL1 counter,M18AAP inhibitor
CCOc1ccccc1/C=N/NC(=O)Cc1csc(Nc2cccc(C(F)(F)F)c2)n1,20.0,-5.0,0.5,14.8,4.7,1.9
Cc1cccc(N/N=C2/COC(C)(C)CC2=O)c1,-3.7,2.2,3.3,-4.5,7.6,-0.9
O=C1C=C(c2cc(Cl)cc(Cl)c2)C[C@@H](c2ccc3c(c2)OCO3)C1,0.1,2.7,1.6,29.8,·,·
CC(=O)Nc1ccc(C2=NN(Cc3nnc(-c4ccccc4)o3)C(=O)SC2)cc1,·,0.5,3.6,76.3*,4.0,3.9
CCOC(=O)CCCCC(=O)c1[nH]c(=O)[nH]c1CSc1nc(C)cc(C)n1,6.8,2.4,1.5,4.7,-4.0,6.4
Cc1ccc(S(=O)(=O)Nc2cccc3ncccc23)cc1,3.6,-1.1,0.7,2.7,-0.2,4.3
COc1cc(/C=C(/C(=O)c2cccs2)c2nc3ccccc3[nH]2)ccc1O,-2.5,-11.6,-6.7,56.9*,0.8,3.9
Cc1ccsc1/C=N/NC(=O)c1sccc1C,0.6,0.5,4.3,47.9*,-1.2,-5.1
C=CCC1NS(=O)(=O)OCC1NC(=O)OCC(Cl)(Cl)Cl (centres undefined),-0.4,1.0,2.3,-1.6,20.0*,-0.6
CCCCN1/C(=C/c2ccc3ccccc3[n+]2CC)Sc2ccccc21,·,70.1*,-4.6,·,·,3.8
CC1(C(=O)NS(=O)(=O)c2cccc(C#N)c2)CCN1C(=O)C1(c2ccccc2)CC1 (centres undefined),·,2.4,-1.4,·,·,·
COc1ccc(C2CC(O)(c3ccccc3)Oc3cc(OC)c(OC)c(OC)c32)cc1 (centres undefined),40.8*,3.7,-0.3,-0.4,-0.9,·
CCOc1ccc(/C=N/NC(=O)Cc2csc(Nc3cccc(C(F)(F)F)c3)n2)c(OCC)c1,35.9*,-0.6,-0.7,2.3,4.5,0.5
Cc1c(C(=O)Nc2nccs2)oc2c(Cl)cccc12,-3.3,-1.0,2.1,55.5*,9.6,·
Cc1cccc2c3c([nH]c12)CCN(C)C3,-8.6,-1.0,1.1,24.9,3.7,28.7*
Cc1nn(Cc2ccccc2)c(Cl)c1/C=N/NC(=O)c1cccnc1,7.4,1.6,3.6,52.0*,0.2,0.6
COc1ccccc1/C=N\Nc1cn[nH]c(=O)c1Cl,3.0,2.2,3.3,47.9*,0.9,4.0
CCN(CC)C(=O)C1=C(C)N(CCC2=CCCCC2)C(=O)C(CC(=O)NC2CCCC2)C1 (centres undefined),·,0.8,-0.8,·,·,·
Cc1ccc(CNc2ccc(CNc3ncn[nH]3)cc2)cc1,2.4,3.0,0.1,2.6,0.5,26.9
COc1cc2c(cc1OC)C(c1ccccc1)N(C(=O)CCl)CC2 (centres undefined),5.3,-2.3,-9.3,5.6,30.7*,-2.8
COc1ccc(C(=O)N[C@H](C(=O)NCc2ccco2)C(C)C)cc1,0.6,-1.5,-1.8,1.6,18.5*,5.0
O=C(Nc1nnc(-c2ccccc2Cl)o1)c1cccnc1,-0.1,1.6,5.9,6.8,-1.2,29.6*
Cc1c(-c2ccc(/C=N/NC(=O)C(=O)Nc3ccccc3F)o2)cccc1[N+](=O)[O-],·,-34.5,0.3,0.5,-4.8,6.9
COc1ccc2ccccc2c1CNCCN1CCOCC1,-1.3,-2.2,1.7,20.0,4.9,0.6
O=C(CCc1nc(-c2ccccc2F)no1)Nc1ccc(Oc2ccccc2)cc1,26.9*,2.6,-1.0,-7.8,2.2,0.5
CCCCc1ccc(Nc2ncccc2C#N)cc1,6.0,0.4,4.5,20.7,1.7,-4.0
CC(C)c1ccc(O)c(NC(=O)c2cncc(Br)c2)c1,4.7,2.2,2.6,12.2,1.9,1.6
O=C1CN(C(=O)c2ccc(Br)o2)C(c2ccccc2)c2cc(Cl)ccc2N1 (centres undefined),12.4,2.7,-1.3,65.8*,4.5,-3.2

# Screens from PubChem BioAssay.
